TRPC4 inh: inhibitors of mouse TRPC4 channel; Q9QUQ5; HEK293 TRPC4beta/mu-opioid, DAMGO-evoked Fluo4 calcium flux; hits give low values; AID 2247; 300,000 tested, 0.39% active; B-score at 10 µM;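 active means B-score over 3 SD under the library average, no early fluorescence shift, positive overall ratio signal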
Target sequence (Q9QUQ5 whole entry, looked up): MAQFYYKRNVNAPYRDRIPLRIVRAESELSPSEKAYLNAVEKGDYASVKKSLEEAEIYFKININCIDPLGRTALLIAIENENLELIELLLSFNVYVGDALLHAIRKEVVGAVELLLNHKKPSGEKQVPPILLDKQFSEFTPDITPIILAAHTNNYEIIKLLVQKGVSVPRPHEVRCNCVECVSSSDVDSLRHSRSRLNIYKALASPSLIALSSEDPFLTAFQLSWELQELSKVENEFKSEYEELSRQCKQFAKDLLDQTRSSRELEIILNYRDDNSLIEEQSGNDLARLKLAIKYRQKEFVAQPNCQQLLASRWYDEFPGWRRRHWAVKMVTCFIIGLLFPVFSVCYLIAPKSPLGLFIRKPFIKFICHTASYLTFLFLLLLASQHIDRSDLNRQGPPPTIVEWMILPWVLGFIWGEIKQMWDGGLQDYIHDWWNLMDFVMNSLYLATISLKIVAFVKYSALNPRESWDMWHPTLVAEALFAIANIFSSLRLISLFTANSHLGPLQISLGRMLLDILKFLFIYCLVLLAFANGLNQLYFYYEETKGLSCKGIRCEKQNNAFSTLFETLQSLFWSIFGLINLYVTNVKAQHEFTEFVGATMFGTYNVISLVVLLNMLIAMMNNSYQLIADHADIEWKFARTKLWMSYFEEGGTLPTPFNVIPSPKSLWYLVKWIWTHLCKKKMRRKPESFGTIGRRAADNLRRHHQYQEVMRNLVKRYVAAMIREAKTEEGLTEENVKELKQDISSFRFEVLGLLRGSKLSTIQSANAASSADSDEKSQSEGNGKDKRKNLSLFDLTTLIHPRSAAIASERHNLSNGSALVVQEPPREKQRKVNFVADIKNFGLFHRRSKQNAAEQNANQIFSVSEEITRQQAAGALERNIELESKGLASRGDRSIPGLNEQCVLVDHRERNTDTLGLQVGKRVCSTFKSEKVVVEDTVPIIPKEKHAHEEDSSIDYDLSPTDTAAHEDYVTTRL
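Assay system: HEK293 cells with stable TRPC4beta plus mu-opioid receptor expression; Probe or stimulus: DAMGO in two steps, submaximal then maximal; Dosing: single-point compound dosing; Measured by: Fluo4 calcium-dye fluorescence, kinetic read; Read-out basis: B score from integrated Fluo4 fluorescence ratio.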
TRPC4 act: TRPC4 (mouse) channel activation; Q9QUQ5; HEK293 TRPC4beta/mu-opioid, Fluo4 calcium fluorescence; hits give high values; B-score at 10 µM; 310,000 tested, 0.49% active; AID 2237;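 active means B-score above 5 SD of library B-scores, and initial fluorescence ratio not above library mean plus 5 SD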;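 further: positive B-score marks a calcium rise read as TRPC4 activation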
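System – HEK293 cells stably co-expressing mouse TRPC4beta and mu-opioid receptor · Signal – Fluo4 calcium-sensitive dye fluorescence, kinetic, 1 Hz baseline · Benchmarks – buffer (low) and maximal DAMGO (high) · Read-out – B score of integrated fluorescence ratio per well · Incubation – dye loading 45 min room temperature, 110 s kinetic read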
TRPC6 act: activates the mouse TRPC6 cation channel; HEK293-TRPC6 membrane potential dye fluorescence; hits give high values; B-score at 10 µM; Q61143; AID 2550; 310,000 tested, 0.13% active;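 active means B-score of the integrated fluorescence ratio above library mean plus 3 SD, and starting fluorescence ratio within library mean plus 5 SD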;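 further: higher score means more depolarization so channel activation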
TRPC6 inh: blocks the mouse TRPC6 cation channel. B-score at 10 µM. HEK293-TRPC6, membrane potential dye, ACh-evoked depolarization; hits give low values. 310,000 tested, 1.1% active;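 active means B-score under library mean minus 3 SD, initial fluorescence not abnormally high, positive integrated signal ratio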;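 further: B-score derived from integrated fluorescence ratio over the kinetic read; more negative B-score means stronger inhibition of depolarization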
TRPC4 PAM: TRPC4 (mouse) allosteric potentiation. Q9QUQ5. HEK293 TRPC4beta/mu-opioid, DAMGO EC20, Fluo-4 Ca2+ flux; hits give high values. B-score at 10 µM. 310,000 tested, 0.42% active. AID 2227;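 active means B-score of calcium response area above 5 SD of library B-scores, with initial fluorescence ratio within 5 SD of library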;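 further: B-score of integrated fluorescence ratio over time as area under calcium response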
TRPC4 sel inh 2: second check of whether TRPC6 inhibitors also affect mouse TRPC4; shares compounds with TRPC6 inh; HEK293 TRPC4/MOR, membrane potential dye fluorescence; channel activated by saturating DAMGO dose; inhibition, % at 10 µM; 920 tested, 42% active; AID 2776;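 active means compounds whose fluorescence signal differed from control wells by over 3 SD, either direction, in both duplicate plates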
TRPC4 spec: selectivity of TRPC6 inhibitors: effect on mouse TRPC4; shares compounds with TRPC6 inh; HEK293 TRPC4/mu-opioid, membrane potential fluorescence; activity change, negative = inhibition, % at 10 µM; 920 tested, 61% active;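 active means rise or fall in signal beyond 3 SD of buffer-only wells in both replicate plates, either sign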;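 further: integrated kinetic ratio of fluorescence range over baseline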
HEK293 MPD ctr 2-1: second counter-screen for TRPC6 inhibitors: parental HEK293 cells. 920 tested, 31% active. shares compounds with TRPC6 inh. parental HEK293 membrane potential dye fluorescence; maximal acetylcholine challenge after compound addition. signal change vs control, % at 10 µM;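 active means membrane potential signal moving either way by over 3 SD of the maximum-effect control, in both duplicate plates, meaning non-specific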
HEK293 MPD ctr-1: checks TRPC6 inhibitor effects in parental HEK293 cells. membrane potential signal change, % at 10 µM. 920 tested, 60% active. parental HEK293 membrane potential dye fluorescence. shares compounds with TRPC6 inh. AID 2780;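 active means membrane potential signal shifting up or down by more than 3 SD of buffer-only wells, on both duplicate plates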
HEK293 MPD ctr-2: counter-screen for TRPC6 modulators: effect in parental HEK293 cells. membrane potential dye fluorescence. shares compounds with TRPC6 inh. 2,400 tested, 51% active. membrane potential signal change, % at 10 µM;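 active means membrane potential signal moves up or down beyond 5 SD from buffer-only wells, on both duplicate plates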
HEK293 MPD ctr 2-2: parental HEK293 nonspecific activity of TRPC6 modulators, second screen | shares compounds with TRPC6 inh | membrane potential dye fluorescence; after compound, maximal acetylcholine stimulation | inhibition, % at 10 µM | 2,400 tested, 14% active | AID 488926;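 active means membrane potential signal drops by more than 5 SD from the mean control signal, in both duplicate plates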;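 further: plate controls were acetylcholine ECmax control wells for no effect and buffer only wells for full effect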
TRPC4 ctr mod: tests whether TRPC6 modulators also affect mouse TRPC4. HEK293 TRPC4/mu-opioid, membrane potential fluorescence. shares compounds with TRPC6 inh. AID 488927. percent change from control (negative = decrease, positive = increase), % at 10 µM. 2,400 tested, 69% active;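 active means membrane potential signal moved up or down beyond 5 SD of buffer control wells, in both duplicate plates, actives on both sides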;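 further: plate controls were assay buffer wells for no effect and DAMGO maximal-effect wells for full effect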
TRPC4 ctr inh 2: second check of whether TRPC6 modulators also affect mouse TRPC4; shares compounds with TRPC6 inh; HEK293 TRPC4/mu-opioid, membrane potential dye fluorescence; stimulated with maximal-effect DAMGO; inhibition, % at 10 µM; 2,400 tested, 55% active; AID 488928;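 active means drop in membrane potential signal beyond 5 SD of the control wells in both duplicate plates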;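 further: TRPC4 counter screen for TRPC6 hits run under conditions tuned for TRPC6 not TRPC4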
TRPC6 block conf: confirmation of mouse TRPC6 inhibitors; HEK293-TRPC6, membrane potential dye, ACh-evoked depolarization; shares compounds with TRPC6 inh; 3,300 tested, 43% active; inhibition, % at 10 µM;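 active means fluorescence ratio falls more than 5 SD below the full-stimulation control mean, in both duplicate runs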;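 further: integrated fluorescence ratio of peak minus minimum over baseline after agonist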
TRPC6 act conf: confirmation of mouse TRPC6 activators; shares compounds with TRPC6 inh; HEK293-TRPC6 membrane potential dye fluorescence, FDSS; activation, % at 10 µM; 2,800 tested, 11% active;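 active means ratio signal rise beyond 5 SD above unstimulated control wells' mean, seen in both duplicate runs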;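 further: plate controls were buffer EC0 wells for no effect and acetylcholine ECmax response for full effect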
Starred values were filed as active, the others as inactive; i = inactive; x = no result shown. A selection: hits, their analogues and other compounds. The true share with any hit is near 2.3%.

SMILES	TRPC4 inh	TRPC4 act	TRPC6 act	TRPC6 inh	TRPC4 PAM	HEK293 MPD ctr-2	HEK293 MPD ctr 2-2	TRPC4 ctr mod	TRPC4 ctr inh 2	TRPC6 block conf	TRPC6 act conf	others
CCN(CC)CCSc1nc2ccccc2c(=S)n1-c1ccccc1	i	i	i	-7.32*	i	x	x	x	x	i	i	TRPC4 sel inh 2=33.0%*;TRPC4 spec=3.5%*;HEK293 MPD ctr 2-1=237.5%*;HEK293 MPD ctr-1=7.1%*
c1ccc(-c2csc(Nc3cccnc3)n2)nc1	x	i	i	-6.03*	i	-84.5%*	i	-17.5%*	i	i	i
COc1ccc(-c2cc(C(F)(F)F)c3c(N)c(C(=O)NCCSC)sc3n2)cc1	i	i	i	i	i	x	x	x	x	x	x
O=C(c1cccc(S(=O)(=O)N2CCCC2)c1)N1CCN(c2ccccc2)CC1	x	i	i	i	i	x	x	x	x	x	x
CN(C)C=Nc1c(Br)cc(Br)c2nonc12	i	i	25.4*	i	i	983.5%*	i	135.5%*	i	i	190.0%*
Cc1cc(S(=O)(=O)N2c3ccc(F)cc3CCC2C)ccc1-n1cnnn1 (stereo unspecified)	i	i	i	i	i	x	x	x	x	x	x
CCCCn1c(=N)n(CC(O)COc2cccc(C)c2)c2ccccc21 (stereo unspecified)	i	i	i	-6.67*	i	x	x	x	x	i	x	TRPC4 sel inh 2=38.0%*;TRPC4 spec=40.1%*;HEK293 MPD ctr 2-1=269.5%*;HEK293 MPD ctr-1=22.8%*
Cc1ccc(CSCC(=O)N2CCN(c3ccc(F)cc3)CC2)cc1	i	i	i	i	i	x	x	x	x	x	x
Cc1cc(N2CCN(c3ccc([N+](=O)[O-])c4cccnc34)CC2)c2ccccc2n1	i	i	i	i	i	x	x	x	x	x	x
O=C(OCC(=O)N1CCCC1)c1cc(Cl)ccc1Cl	i	i	i	i	i	x	x	x	x	x	x
COc1cc2ncc(S(=O)(=O)c3ccccc3)c(N3CCCC(C)C3)c2cc1OC (stereo unspecified)	i	i	i	i	i	x	x	x	x	x	x
Cc1c(C)n(Cc2ccccc2)c2ccc(C(=O)OCCCN(C)C)cc12	i	i	i	-8.51*	i	x	x	x	x	74.5%*	i	TRPC4 sel inh 2=33.5%*;TRPC4 spec=i;HEK293 MPD ctr 2-1=i;HEK293 MPD ctr-1=i
CCc1cccc(OCCCCNCCCOC)c1	i	i	i	i	i	x	x	x	x	x	x
COc1ccccc1N(C(=O)c1ccco1)C(C(=O)NC1CCCCC1)c1cc(OC)c(OC)c(OC)c1 (stereo unspecified)	i	i	i	i	i	x	x	x	x	x	x
COc1cccc(C2c3c(C)nn(-c4ccc([N+](=O)[O-])cc4)c3N=C3C(=O)Nc4ccccc4N32)c1 (stereo unspecified)	i	i	i	-5.71*	i	i	i	i	53.5%*	i	i
CC(C)Nc1nnc(SC(C)C(=O)Nc2ccc(Cl)cn2)s1 (stereo unspecified)	i	i	i	i	i	x	x	x	x	x	x
COc1cccc(CC(=O)OCC(=O)NCC(=O)Nc2cccc(C)c2C)c1	i	i	i	i	i	x	x	x	x	x	x
Nc1nc(Nc2ccccc2)nc2ccccc12	i	i	i	-22*	i	-199.5%*	90.5%*	-45.5%*	86.5%*	85.5%*	i
N#C/C(=N\Nc1cccc([N+](=O)[O-])c1)C(=O)c1ccc(Br)cc1	-6*	i	i	-7.34*	i	x	x	x	x	78.6%*	i	TRPC4 sel inh 2=53.0%*;TRPC4 spec=i;HEK293 MPD ctr 2-1=i;HEK293 MPD ctr-1=-156.5%*
CCc1ccc(NC(=O)C2CCCN(S(=O)(=O)c3cnc[nH]3)C2)cc1 (stereo unspecified)	i	i	i	-6.14*	i	i	i	i	i	i	i
O=C1OCCC1Sc1nnc(-c2cccnc2)n1-c1ccccc1F (stereo unspecified)	i	i	i	-7.51*	i	x	x	x	x	i	i	TRPC4 sel inh 2=i;TRPC4 spec=i;HEK293 MPD ctr 2-1=i;HEK293 MPD ctr-1=i
COc1ccc(-c2noc(N3CCC(C(=O)NCCCN4CCCCC4)CC3)n2)cc1	i	i	i	i	i	x	x	x	x	x	x
Cc1ccccc1Nc1nc(N)c2ccccc2n1	i	i	i	-6.75*	i	x	x	x	x	70.1%*	i	TRPC4 sel inh 2=31.5%*;TRPC4 spec=-25.8%*;HEK293 MPD ctr 2-1=35.5%*;HEK293 MPD ctr-1=-330.5%*
Cc1nn(-c2ccccc2)c(Cl)c1/C=N/NC(=O)c1ccncc1	i	i	i	i	i	x	x	x	x	x	x
CN1C2CCC1CC(OC(=O)c1c[nH]c3ccccc13)C2 (stereo unspecified)	i	i	i	i	i	x	x	x	x	x	x
CN1CCN(c2nc3c(c(=O)n(C)c(=O)n3C)n2CCSc2nnnn2-c2ccccc2)CC1	i	i	i	-7.29*	i	-114.0%*	99.5%*	-41.0%*	56.0%*	50.0%*	i

Screens from PubChem BioAssay.
